According to ChEMBL document CHEMBL3992521, “Pyrimidinyl Biphenylureas: Identification of New Lead Compounds as Allosteric Modulators of the Cannabinoid Receptor CB1” (J Med Chem, 2017):
The source made the active and inactive calls. The calls are words filed in the database; no cut-off is given here.

Legend:
[1] = biological target: Cannabinoid receptor 1 (Homo sapiens) (UniProt P21554); test: Positive allosteric modulation of CB1 receptor (unknown origin) expressed in HEK293T cell membranes assessed as increase in [3H]CP55,940 binding by liquid scintillation counting method
Cannabinoid receptor 1 (Homo sapiens), sequence (P21554 whole entry): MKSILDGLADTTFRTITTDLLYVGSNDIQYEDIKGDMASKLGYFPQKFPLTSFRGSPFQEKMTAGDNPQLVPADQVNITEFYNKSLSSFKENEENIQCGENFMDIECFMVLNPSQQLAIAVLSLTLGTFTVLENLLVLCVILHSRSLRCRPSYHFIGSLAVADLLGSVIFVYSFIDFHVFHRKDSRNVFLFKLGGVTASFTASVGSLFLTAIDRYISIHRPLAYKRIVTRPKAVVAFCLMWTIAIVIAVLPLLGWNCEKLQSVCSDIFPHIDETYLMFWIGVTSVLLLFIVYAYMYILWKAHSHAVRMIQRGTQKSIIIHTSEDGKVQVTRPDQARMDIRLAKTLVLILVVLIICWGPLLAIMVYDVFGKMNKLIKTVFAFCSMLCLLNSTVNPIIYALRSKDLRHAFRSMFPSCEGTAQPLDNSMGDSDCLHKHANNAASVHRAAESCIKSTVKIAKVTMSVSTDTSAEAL
How it was run: (§1)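 Membranes from HEK293T cells transiently expressing CB1 (harvested 24 h post-transfection) incubated with 0.5 nM [3H]CP55,940 and at least nine modulator concentrations (100 pM–100 µM) in TME buffer pH 7.4 with 0.2% fatty acid-free BSA; nonspecific binding with 1 µM unlabeled CP55,940; filtration. KB and cooperativity α from nonlinear regression; duplicate, ≥3 experiments, 95% confidence limits.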

[2] = biological target: Cannabinoid receptor 1 (Homo sapiens) (UniProt P21554); test: Allosteric modulation at CB1 receptor (unknown origin) expressed in HEK293T cell membranes assessed as inhibition of CP55,940 induced [35S]GTPgammaS binding after 1 hr by liquid scintillation counting method; assay type: functional
How it was run: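 HEK293T cells transiently transfected with CB1 (calcium phosphate), membranes harvested 24 h later; 7.5 µg membrane incubated 1 h at 30 °C with CP55,940 1 µM, 0.1 nM [35S]GTPγS, 5 µM GDP, 0.1% BSA in Tris-HCl pH 7.4/MgCl2/EGTA/NaCl buffer, varying modulator concentrations. Nonspecific binding with 10 µM unlabeled GTPγS; filtration. Expressed as % of CP55,940 signal; duplicate, ≥3 independent experiments.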

[3] = biological target: Cannabinoid receptor 1 (Homo sapiens) (UniProt P21554); test: Positive allosteric modulation of CB1 receptor (unknown origin) expressed in HEK293T cell membrane assessed as increase in beta-arrestin mediated ERK1/2 phosphorylation at 10 uM in presence of G-protein sensitive pertussis toxin incubated for 5 mins by Western blot method; assay type: cell-based
How it was run: (§2)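 CB1-transfected HEK293T cells carried control, β-arrestin 1 or β-arrestin 2 siRNA, or were pretreated 12 h at 37 °C with PTX 5 ng/mL. They were then washed and given allosteric modulator 10 μM alone for 5 min, with DMSO vehicle as control. ERK1/2 phosphorylation was read by Western blot of 13 µg lysate protein using phospho- and total p44/42 antibodies.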

[4] = biological target: Cannabinoid receptor 1 (Homo sapiens) (UniProt P21554); test: Positive allosteric modulation of CB1 receptor (unknown origin) expressed in HEK293T cell membrane assessed as ERK1/2 phosphorylation in presence of beta-arrestin1 siRNA at 10 uM incubated for 5 mins by Western blot method; assay type: cell-based; how it was run: as §2
[5] = biological target: Cannabinoid receptor 1 (Homo sapiens) (UniProt P21554); test: Positive allosteric modulation of CB1 receptor (unknown origin) expressed in HEK293T cell membranes assessed as increase in [3H]CP55,940 binding up to 32 uM by liquid scintillation counting method; how it was run: as §1

SMILES	Kb [1] [nM]	further results
N#Cc1ccc(NC(=O)Nc2cccc(-c3ccnc(N4CCCC4)n3)c2)cc1	168	inhibition [2]: Dose-dependent effect; Activity [3]: Active; Activity [4]: Active
O=C(Nc1ccc(O)cc1)Nc1cccc(-c2nccc(N3CCCC3)n2)c1		Activity [1]: inactive; Activity [5]: inactive
O=C(Nc1ccc(Cl)cc1)Nc1cccc(-c2ccnc(N3CCCC3)n2)c1	227	inhibition [2]: Dose-dependent effect
O=C(Nc1ccc(Br)cc1)Nc1cccc(-c2ccnc(N3CCCC3)n2)c1	395	
CN(C)c1nccc(-c2cccc(NC(=O)Nc3cccc(F)c3)c2)n1	967	
CN(C)c1nccc(-c2cccc(NC(=O)Nc3ccc(F)cc3)c2)n1	1120	
O=C(Nc1ccc(Cl)cc1)Nc1cccc(-c2cccc(N3CCCC3)n2)c1		inhibition [2]: Dose-dependent effect; Activity [4]: Active
CN(C)c1ccnc(-c2cccc(NC(=O)Nc3ccc(I)cc3)c2)n1	997	
N#Cc1ccc(NC(=O)Nc2cccc(-c3nccc(N4CCCC4)n3)c2)cc1	49.1	inhibition [2]: Dose-dependent effect; Activity [3]: Active; Activity [4]: Active
O=C(Nc1ccc(C(=O)O)cc1)Nc1cccc(-c2nccc(N3CCCC3)n2)c1		Activity [1]: inactive; Activity [5]: inactive
CN(C)c1ccnc(-c2cccc(NC(=O)Nc3ccc(C(F)(F)F)cc3)c2)n1	144	
CN(C)c1nccc(-c2cccc(NC(=O)Nc3ccc(I)cc3)c2)n1	965	
CN(C)c1ccnc(-c2cccc(NC(=O)Nc3cccc(F)c3)c2)n1	670	
CN(C)c1ccnc(-c2cccc(NC(=O)Nc3ccc(F)cc3)c2)n1	1220	

Continued, in another order:

Kb [1] [nM]	SMILES	further results
69.6	CCN(CC)c1ccnc(-c2cccc(NC(=O)Nc3ccc(C#N)cc3)c2)n1	inhibition [2]: Dose-dependent effect
264	O=C(Nc1ccc(Cl)cc1)Nc1cccc(-c2nccc(N3CCCC3)n2)c1	inhibition [2]: Dose-dependent effect
66.4	N#Cc1ccc(NC(=O)Nc2cccc(-c3nccc(N4CCCCC4)n3)c2)cc1	
207	CCN(C)c1ccnc(-c2cccc(NC(=O)Nc3ccc(C#N)cc3)c2)n1	
2110	CC(=O)c1ccc(NC(=O)Nc2cccc(-c3nccc(N4CCCC4)n3)c2)cc1	
463	CCOC(=O)c1ccc(NC(=O)Nc2cccc(-c3nccc(N4CCCC4)n3)c2)cc1	
196	O=C(Nc1ccc(F)cc1)Nc1cccc(-c2ccnc(N3CCCC3)n2)c1	
313	CN(C)c1ccnc(-c2cccc(NC(=O)Nc3ccc(C#N)cc3)c2)n1	
1830	COc1ccc(NC(=O)Nc2cccc(-c3nccc(N4CCCC4)n3)c2)cc1	
1980	N#Cc1cccc(NC(=O)Nc2cccc(-c3nccc(N4CCCC4)n3)c2)c1	
417	CN(C)c1nccc(-c2cccc(NC(=O)Nc3ccc(C#N)cc3)c2)n1	
97.7	N#Cc1ccc(NC(=O)Nc2cccc(-c3nccc(NC4CC4)n3)c2)cc1	
223	O=C(Nc1ccc(F)cc1)Nc1cccc(-c2nccc(N3CCCC3)n2)c1	
211	N#Cc1ccc(NC(=O)Nc2cccc(-c3nccc(N4CCC4)n3)c2)cc1	
102	O=C(Nc1ccc(Br)cc1)Nc1cccc(-c2nccc(N3CCCC3)n2)c1	
